In brackets after ≈: the same amount, converted by molar mass. Activity calls are given as the source filed them. No cut-off for these calls is given here.
How the values were obtained:
[1] = system: Mycobacterium tuberculosis; assay: Antimycobacterial activity against Mycobacterium tuberculosis H37Rv CNCTC My 331/88 after 14 days; type: functional; settings: H37Rv CNCTC My 331/88, 336 h
How it was run: (§1)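 M. tuberculosis strains (H37Rv and clinical MDR/XDR isolates) tested by microdilution in Šula's semisynthetic medium. Compounds were dissolved in DMSO and tested at 32 to 0.03 µM in twofold steps. Inoculum was a 1.0 McFarland suspension diluted 10-3. Plates were incubated at 37 °C and read at 14 and 21 days.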

[2] = system: Mycobacterium tuberculosis; assay: Antimycobacterial activity against Mycobacterium tuberculosis H37Rv CNCTC My 331/88 after 21 days; type: functional; settings: H37Rv CNCTC My 331/88, 504 h; how it was run: as §1
Mycobacterium avium [3] = assay: Antimycobacterial activity against Mycobacterium avium CNCTC My 330/88 after 14 days; type: functional; settings: CNCTC My 330/88, 336 h
How it was run: (§2)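 M. avium was tested by microdilution in Šula's semisynthetic medium, with compounds dissolved in DMSO and serially diluted from 1000 down to 1. Inoculum was a 1.0 McFarland suspension diluted 10-5. Plates were incubated at 37 °C and read at 14 and 21 days. […] Isoniazid and rifampicin served as standards.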

Mycobacterium avium [4] = assay: Antimycobacterial activity against Mycobacterium avium CNCTC My 330/88 after 21 days; type: functional; settings: CNCTC My 330/88, 504 h; how it was run: as §2
Mycobacterium kansasii [5] = assay: Antimycobacterial activity against Mycobacterium kansasii CNCTC My 235/80 after 7 days; type: functional; settings: CNCTC My 235/80, 168 h
How it was run: (§3)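 Microdilution in Šula's semisynthetic medium; compounds in DMSO at 32–0.03 µM. Inoculum from 1.0 McFarland suspension diluted 10-4. […] Isoniazid and rifampicin as reference drugs.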

Mycobacterium kansasii [6] = assay: Antimycobacterial activity against Mycobacterium kansasii CNCTC My 235/80 after 14 days; type: functional; settings: CNCTC My 235/80, 336 h; how it was run: as §3
Mycobacterium kansasii [7] = assay: Antimycobacterial activity against Mycobacterium kansasii CNCTC My 235/80 after 21 days; type: functional; settings: CNCTC My 235/80, 504 h; how it was run: as §3
Mycobacterium kansasii [8] = assay: Antimycobacterial activity against Mycobacterium kansasii 6509/96 after 7 days; type: functional; settings: 6509/96, 168 h; how it was run: as §3
Mycobacterium kansasii [9] = assay: Antimycobacterial activity against Mycobacterium kansasii 6509/96 after 14 days; type: functional; settings: 6509/96, 336 h; how it was run: as §3
Mycobacterium kansasii [10] = assay: Antimycobacterial activity against Mycobacterium kansasii 6509/96 after 21 days; type: functional; settings: 6509/96, 504 h; how it was run: as §3
Staphylococcus aureus [11] = assay: Antibacterial activity against Staphylococcus aureus subsp. aureus ATCC 29213 CCM 4223 at highest concentration measured after 24 to 48 hrs by alamar blue dye based broth microdilution assay; type: functional, organism-based
Staphylococcus aureus [12] = assay: Antibacterial activity against methicillin-resistant Staphylococcus aureus subsp. aureus ATCC 43300 CCM 4750 at highest concentration measured after 24 to 48 hrs by alamar blue dye based broth microdilution assay; type: functional, organism-based
[13] = system: Staphylococcus epidermidis; assay: Antibacterial activity against Staphylococcus epidermidis at highest concentration measured after 24 to 48 hrs by alamar blue dye based broth microdilution assay; type: functional, organism-based
Enterococcus faecalis = assay: Antibacterial activity against Enterococcus faecalis ATCC 29212 CCM 4224 at highest concentration measured after 24 to 48 hrs by alamar blue dye based broth microdilution assay; type: functional, organism-based
Escherichia coli = assay: Antibacterial activity against Escherichia coli ATCC 25922 CCM 3954 at highest concentration measured after 24 to 48 hrs by alamar blue dye based broth microdilution assay; type: functional, organism-based
Klebsiella pneumoniae = assay: Antibacterial activity against Klebsiella pneumoniae at highest concentration measured after 24 to 48 hrs by alamar blue dye based broth microdilution assay; type: functional, organism-based
Serratia marcescens = assay: Antibacterial activity against Serratia marcescens at highest concentration measured after 24 to 48 hrs by alamar blue dye based broth microdilution assay; type: functional, organism-based
Pseudomonas aeruginosa = assay: Antibacterial activity against Pseudomonas aeruginosa ATCC 27853 CCM 3955 at highest concentration measured after 24 to 48 hrs by alamar blue dye based broth microdilution assay; type: functional, organism-based
Candida albicans = assay: Antifungal activity against Candida albicans ATCC 24433 CCM 8320 at highest concentration measured after 24 to 48 hrs by alamar blue dye based broth microdilution assay; type: functional, organism-based
Pichia kudriavzevii = assay: Antifungal activity against Candida krusei ATCC 6258 CCM8271 at highest concentration measured after 24 to 48 hrs by alamar blue dye based broth microdilution assay; type: functional, organism-based
Candida parapsilosis = assay: Antifungal activity against Candida parapsilosis ATCC 22019 CCM 8260 at highest concentration measured after 24 to 48 hrs by alamar blue dye based broth microdilution assay; type: functional, organism-based
Candida tropicalis = assay: Antifungal activity against Candida tropicalis ATCC 750 CCM 8264 at highest concentration measured after 24 to 48 hrs by alamar blue dye based broth microdilution assay; type: functional, organism-based
Aspergillus fumigatus = assay: Antifungal activity against Aspergillus fumigatus ATCC 204305 at highest concentration measured after 24 to 48 hrs by alamar blue dye based broth microdilution assay; type: functional, organism-based
Aspergillus flavus = assay: Antifungal activity against Aspergillus flavus CCM 8363 at highest concentration measured after 24 to 48 hrs by alamar blue dye based broth microdilution assay; type: functional, organism-based
Lichtheimia corymbifera = assay: Antifungal activity against Lichtheimia corymbifera CCM 8077 at highest concentration measured after 24 to 48 hrs by alamar blue dye based broth microdilution assay; type: functional, organism-based
[14] = system: Trichophyton interdigitale; assay: Antifungal activity against Trichophyton interdigitale ATCC 9533 CCM 8377 at highest concentration measured after 72 to 120 hrs by alamar blue dye based broth microdilution assay; type: functional
HepG2 = assay: Cytotoxicity against human HepG2 cells assessed as reduction in cell viability after 48 hrs by CellTiter 96 aqueous one solution assay; type: cell-based; settings: HepG2, 48 h
[15] = Cytotoxicity against human HepG2 cells assessed as cell viability at 30 uM after 48 hrs by CellTiter 96 aqueous one solution assay relative to control; type: cell-based; settings: read-out: Activity
How it was run: (§4)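 HepG2 (DMEM, 10% FBS, 1 mM pyruvate) or A431 (DMEM, 10% FBS) seeded 10,000 cells/well, 24 h at 37 °C, 5% CO2, then 30 µM compound for 48 h. MTS reagent 60 min, absorbance 490 nm, background subtracted; 0.1% DMSO vehicle = 100%, 10% SDS = 0% viability.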

A-431 = assay: Cytotoxicity against human A431 cells assessed as reduction in cell viability after 48 hrs by CellTiter 96 aqueous one solution assay; type: cell-based; settings: A-431, 48 h
[16] = Cytotoxicity against human A431 cells assessed as cell viability at 30 uM after 48 hrs by CellTiter 96 aqueous one solution assay relative to control; type: cell-based, A-431; settings: read-out: Activity; how it was run: as §4
[17] = system: Mycobacterium tuberculosis; assay: Antimycobacterial activity against XDR Mycobacterium tuberculosis Praha 131 after 14 days; type: functional; settings: Praha 131, 336 h; how it was run: as §1

SMILES | MIC99 [1] [µM] | MIC99 [2] [µM] | MIC99 (Mycobacterium avium [3]) [µM] | MIC99 (Mycobacterium avium [4]) [µM] | MIC99 (Mycobacterium kansasii [5]) [µM] | MIC99 (Mycobacterium kansasii [6]) [µM] | MIC99 (Mycobacterium kansasii [7]) [µM] | MIC99 (Mycobacterium kansasii [8]) [µM] | MIC99 (Mycobacterium kansasii [9]) [µM] | MIC99 (Mycobacterium kansasii [10]) [µM] | Activity (Staphylococcus aureus [11]) | Activity (Staphylococcus aureus [12]) | Activity [13] | Activity (Enterococcus faecalis) | Activity (Escherichia coli) | Activity (Klebsiella pneumoniae) | Activity (Serratia marcescens) | Activity (Pseudomonas aeruginosa) | Activity (Candida albicans) | Activity (Pichia kudriavzevii) | further results
O=[N+]([O-])c1cc(CSc2nnc(-c3ccc(Cl)cc3)n2Cc2ccccc2)cc([N+](=O)[O-])c1 | 4 (≈ 1.93 µg/mL) | 4 (≈ 1.93 µg/mL) | 250 (≈ 120 µg/mL) | 250 (≈ 120 µg/mL) | 4 (≈ 1.93 µg/mL) | 8 (≈ 3.86 µg/mL) | 8 (≈ 3.86 µg/mL) | 8 (≈ 3.86 µg/mL) | 8 (≈ 3.86 µg/mL) | 8 (≈ 3.86 µg/mL) | inactive | inactive | inactive | inactive | inactive | inactive | inactive | inactive | inactive | inactive | Activity (Candida parapsilosis): inactive; Activity (Candida tropicalis): inactive; Activity (Aspergillus fumigatus): inactive; Activity (Aspergillus flavus): inactive; Activity (Lichtheimia corymbifera): inactive; Activity [14]: inactive; IC50 (HepG2): > 30 µM; viability at 48 h, 30 µM [15]: 104%; IC50 (A-431): > 30 µM; viability at 48 h, 30 µM [16]: 73%
O=[N+]([O-])c1cc(CSc2nnc(-c3ccc(Cl)cc3)n2Cc2ccccc2)cc(C(F)(F)F)c1 | 32 (≈ 16.2 µg/mL) | > 32 | 250 (≈ 126 µg/mL) | 250 (≈ 126 µg/mL) | 32 (≈ 16.2 µg/mL) | > 32 | > 32 | > 32 | > 32 | > 32 | inactive | inactive | inactive | inactive | inactive | inactive | inactive | inactive | inactive | inactive | Activity (Candida parapsilosis): inactive; Activity (Candida tropicalis): inactive; Activity (Aspergillus fumigatus): inactive; Activity (Aspergillus flavus): inactive; Activity (Lichtheimia corymbifera): inactive; Activity [14]: inactive; IC50 (HepG2): > 30 µM; viability at 48 h, 30 µM [15]: 107%; IC50 (A-431): > 30 µM; viability at 48 h, 30 µM [16]: 73%
CCCCCCn1c(SCc2ccccc2)nnc1-c1cc([N+](=O)[O-])cc([N+](=O)[O-])c1 | 1 (≈ 0.442 µg/mL) | 1 (≈ 0.442 µg/mL) | 250 (≈ 110 µg/mL) | 250 (≈ 110 µg/mL) | 1 (≈ 0.442 µg/mL) | 1 (≈ 0.442 µg/mL) | 1 (≈ 0.442 µg/mL) | 1 (≈ 0.442 µg/mL) | 1 (≈ 0.442 µg/mL) | 1 (≈ 0.442 µg/mL) | inactive | inactive | inactive | inactive | inactive | inactive | inactive | inactive | inactive | inactive | Activity (Candida parapsilosis): inactive; Activity (Candida tropicalis): inactive; Activity (Aspergillus fumigatus): inactive; Activity (Aspergillus flavus): inactive; Activity (Lichtheimia corymbifera): inactive; Activity [14]: inactive; IC50 (HepG2): > 30 µM; viability at 48 h, 30 µM [15]: 102%; IC50 (A-431): > 30 µM; viability at 48 h, 30 µM [16]: 98%
Cn1c(SCc2ccc(Br)cc2)nnc1-c1cc([N+](=O)[O-])cc([N+](=O)[O-])c1 | 0.25 (≈ 0.113 µg/mL) | 0.5 (≈ 0.225 µg/mL) | 8 (≈ 3.6 µg/mL) | 8 (≈ 3.6 µg/mL) | 0.5 (≈ 0.225 µg/mL) | 0.5 (≈ 0.225 µg/mL) | 1 (≈ 0.45 µg/mL) | 0.25 (≈ 0.113 µg/mL) | 0.5 (≈ 0.225 µg/mL) | 1 (≈ 0.45 µg/mL) | inactive | inactive | inactive | inactive | inactive | inactive | inactive | inactive | inactive | inactive | Activity (Candida parapsilosis): inactive; Activity (Candida tropicalis): inactive; Activity (Aspergillus fumigatus): inactive; Activity (Aspergillus flavus): inactive; Activity (Lichtheimia corymbifera): inactive; Activity [14]: inactive; IC50 (HepG2): > 30 µM; viability at 48 h, 30 µM [15]: 152%; IC50 (A-431): > 30 µM; viability at 48 h, 30 µM [16]: 137%
NCC[C@H](O)C(=O)N[C@@H]1C[C@H](N)[C@@H](O[C@H]2O[C@H](CN)[C@@H](O)[C@H](O)[C@H]2O)[C@H](O)[C@H]1O[C@H]1O[C@H](CO)[C@@H](O)[C@H](N)[C@H]1O [AMIKACIN] |  |  |  |  |  |  |  |  |  |  |  |  |  |  |  |  |  |  |  |  | MIC99 [17]: > 32 µM

— ChEMBL document CHEMBL4373711, “Development of 3,5-Dinitrophenyl-Containing 1,2,4-Triazoles and Their Trifluoromethyl Analogues as Highly Efficient Antitubercular Agents Inhibiting Decaprenylphosphoryl-β-d-ribofuranose 2'-Oxidase” (J Med Chem, 2019)
